Measured values as given in ChEMBL document CHEMBL1147936, “Regulatory molecules for the 5-HT3 receptor ion channel gating system” (Bioorg Med Chem, 2007).
Activity calls are given as the source filed them. The calls are words filed in the database; no cut-off is given here.

How the values were obtained:
[1] = molecular target: T1, 5-hydroxytryptamine receptor 3A (Cavia porcellus) (UniProt O70212); experiment: Intrinsic activity at 5HT3 receptor in Hartley guinea-pig ileum assessed as muscle contraction relative to 5-hydroxytryptamine; assay type: tissue-based
T1 sequence (whole entry): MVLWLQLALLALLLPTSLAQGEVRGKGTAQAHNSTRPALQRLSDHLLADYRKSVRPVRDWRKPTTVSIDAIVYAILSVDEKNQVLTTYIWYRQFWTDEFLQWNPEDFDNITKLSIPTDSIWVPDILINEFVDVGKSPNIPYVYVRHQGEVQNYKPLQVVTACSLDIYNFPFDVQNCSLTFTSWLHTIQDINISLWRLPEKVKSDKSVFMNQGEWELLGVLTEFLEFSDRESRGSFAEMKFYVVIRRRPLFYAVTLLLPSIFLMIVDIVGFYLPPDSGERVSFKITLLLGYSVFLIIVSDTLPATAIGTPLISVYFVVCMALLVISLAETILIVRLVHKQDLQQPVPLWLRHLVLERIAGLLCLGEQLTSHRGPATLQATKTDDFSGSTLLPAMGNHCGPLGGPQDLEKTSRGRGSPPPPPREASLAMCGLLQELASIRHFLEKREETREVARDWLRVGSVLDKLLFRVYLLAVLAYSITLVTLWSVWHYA

[2] = molecular target: T1, 5-hydroxytryptamine receptor 3A (Cavia porcellus); experiment: Agonist activity at 5HT3 receptor in Hartley guinea-pig ileum assessed as muscle contraction; assay type: functional, tissue-based
Summary of the method: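 Compounds added to the bath and contractions recorded isometrically. pD2 = negative log molar concentration giving 50% of maximum contraction, from individual concentration–response curves.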

[3] = molecular target: T1, 5-hydroxytryptamine receptor 3A (Cavia porcellus); experiment: Antagonist activity at 5HT3 receptor in Hartley guinea-pig ileum assessed as effect on 5-hydroxytryptamine-induced muscle contraction; assay type: functional, tissue-based; parameters: concentration or dose not given beside the values
Summary of the method: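 Contractions to 5-HT recorded isometrically with and without compound present. Vehicle-treated preparation served as time-matched control. Antagonism expressed as the ratio of 5-HT contractile response in presence versus absence of compound.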

[4] = molecular target: T1, 5-hydroxytryptamine receptor 3A (Cavia porcellus); experiment: Intrinsic activity at 5HT3 receptor in Hartley guinea-pig ileum assessed as muscle contraction at 0.1 mM relative to 5-hydroxytryptamine; assay type: tissue-based

CN1CCN(c2nc3cc(N)ccc3o2)CC1 gave an Intrinsic activity [1] of 0.76, a pD2 [2] of 4.97 and an Activity [3] of 73%.
NCCc1c[nH]c2ccc(O)cc12 gave an Intrinsic activity [1] of 1 and a pD2 [2] of 5.34.
CCOC(=O)c1ccc2oc(N3CCN(C)CC3)nc2c1 was tested, and the pD2 [2] was < 4, the Activity [3] was 28% and the Activity [4] was “inactive”.
With CCc1cc(Cl)cc2nc(N3CCN(C)CC3)oc12 the Intrinsic activity [1] was 0.17, the pD2 [2] was 6.82 and the Activity [3] was 100%.
With CC(C)c1cccc2nc(N3CCN(C)CC3)oc12 the pD2 [2] was < 4, the Activity [3] was 81% and the Activity [4] was “inactive”.
COc1cc(Cl)cc2nc(N3CCN(C)CC3)oc12 showed an Intrinsic activity [1] of 0.62, a pD2 [2] of 6.16 and an Activity [3] of 92%.
For COc1cccc2nc(N3CCN(C)CC3)oc12, the pD2 [2] was < 4, the Activity [3] was 57% and the Activity [4] was “inactive”.
Cc1ccc2oc(N3CCN(C)CC3)nc2c1 gave an Intrinsic activity [1] of 0.72, a pD2 [2] of 6 and an Activity [3] of 87%.
CN1CCN(c2nc3cc(F)ccc3o2)CC1 gave an Intrinsic activity [1] of 0.64, a pD2 [2] of 5.57 and an Activity [3] of 91%.
CN1C2CCCC1CC(NC(=O)c1nn(C)c3ccccc13)C2 (stereo not drawn) was tested, and the pD2 [2] was < 4, the Activity [3] was 100% and the Activity [4] was “inactive”.
For CN1CCN(c2nc3cc(C(F)(F)F)ccc3o2)CC1, the pD2 [2] was < 4, the Activity [3] was 36% and the Activity [4] was “inactive”.
For CN1CCN(c2nc3cc([N+](=O)[O-])ccc3o2)CC1, the Intrinsic activity [1] was 0.52, the pD2 [2] was 6.1 and the Activity [3] was 79%.
For CN1CCN(c2nc3cccc(Cl)c3o2)CC1, the Intrinsic activity [1] was 0.24, the pD2 [2] was 5.5 and the Activity [3] was 90%.
CN1CCN(c2nc3cc(C(C)(C)C)ccc3o2)CC1 was tested, and the pD2 [2] was < 4, the Activity [3] was 47% and the Activity [4] was “inactive”.
With CC(=O)c1ccc2oc(N3CCN(C)CC3)nc2c1 the pD2 [2] was < 4, the Activity [3] was 22% and the Activity [4] was “inactive”.
In the case of COc1cc(C)cc2nc(N3CCN(C)CC3)oc12, the Intrinsic activity [1] is reported as 0.56, the pD2 [2] is reported as 6.13 and the Activity [3] is reported as 91%.
In the case of Cc1cc(Cl)cc2nc(N3CCN(C)CC3)oc12, the Intrinsic activity [1] is reported as 0.24, the pD2 [2] is reported as 6.7 and the Activity [3] is reported as 94%.
CN1CCN(c2nc3cc(Cl)cc(Cl)c3o2)CC1 was tested, and the Intrinsic activity [1] was 0.14, the pD2 [2] was 6.51 and the Activity [3] was 90%.
Cc1cc(C)c2oc(N3CCN(C)CC3)nc2c1 gave an Intrinsic activity [1] of 0.62, a pD2 [2] of 6.32 and an Activity [3] of 94%.
For Cc1cccc2nc(N3CCN(C)CC3)oc12, the Intrinsic activity [1] was 0.58, the pD2 [2] was 5.48 and the Activity [3] was 89%.
In the case of CN1CCN(c2nc3cc(Cl)ccc3o2)CC1, the Intrinsic activity [1] is reported as 0.5, the pD2 [2] is reported as 6.07 and the Activity [3] is reported as 92%.
With CN1CCN(c2nc3cc(Br)ccc3o2)CC1 the Intrinsic activity [1] was 0.48, the pD2 [2] was 6.21 and the Activity [3] was 89%.
CN1CCN(c2nc3ccccc3o2)CC1 showed an Intrinsic activity [1] of 0.62, a pD2 [2] of 5.01 and an Activity [3] of 82%.
Molecule CCc1cccc2nc(N3CCN(C)CC3)oc12 has an Intrinsic activity [1] of 0.15, a pD2 [2] of 5.48 and an Activity [3] of 90%.
In the case of Cc1cc(Cl)c2oc(N3CCN(C)CC3)nc2c1, the Intrinsic activity [1] is reported as 0.26, the pD2 [2] is reported as 6.22 and the Activity [3] is reported as 96%.
With COc1ccc2oc(N3CCN(C)CC3)nc2c1 the Intrinsic activity [1] was 0.78, the pD2 [2] was 4.78 and the Activity [3] was 74%.
With CCc1cc(C)cc2nc(N3CCN(C)CC3)oc12 the Intrinsic activity [1] was 0.26, the pD2 [2] was 6.46 and the Activity [3] was 99%.
For CCc1ccc2oc(N3CCN(C)CC3)nc2c1, the pD2 [2] was < 4, the Activity [3] was 63% and the Activity [4] was “inactive”.
